Source: PubChem BioAssay
Activity calls are given as the source filed them.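 Rule for the calls, unless noted: active = viability at or under a set limit in both replicates, limit being median viability minus 3 SD (cut at about 48% in these data, passing the limit was not always enough); inconclusive = at or under the limit in just one replicate; inactive = at or above the limit in both replicates.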

Assays:
[1] = SK-BR-3 cell growth inhibitors, pilot screen, 24 h, human (AID 572;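 active = viability at or below 10% of carrier control in both of two separate runs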;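 note: compound exposure lasted between 18 and 24 h rather than exactly 24 h; 100% = carrier-treated control wells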); details: SK-BR-3 viability, CellTiter-Glo luminescence, at 10 µM, stronger effect = lower value
[2] = HUVEC growth inhibition – cell-based, human, primary screen (AID 575;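 active = viability at or below 30% in both replicate assays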;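 note: 100% = median of untreated cell wells with 0.1% DMSO on each plate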); details: HUVEC proliferation, CellTiter-Glo luminescence, 72 h; at 10 µM; stronger effect = lower value
Outline: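 system = HUVEC primary cells | amount = 1250 cells/well | buffer or medium = supplemented EBM, 2% fetal bovine serum | dosing = single-point 10 µM, DMSO 0.1% final | times = 72 h compound incubation | detection = CTG luminescence | read-out = % viability relative to median vehicle-well signal on each plate | control set = vehicle and MePR control wells | format = collagen-coated 384-well format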

[3] = growth inhibitors of H69AR lung tumor, primary screen, human, duplicate replicates (AID 580); details: H69AR lung tumor cells viability, ATP luminescence, 72 h; at 10 µM; stronger effect = lower value;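 note: 100% = mean luminescence of untreated wells and 0% = no signal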
[4] = reversal of MRP1-mediated doxorubicin resistance, pilot screen, H69AR cells, doxorubicin co-treatment (AID 601;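 active = viability loss from added drug above about 55%, and viability with drug at most 40%, in both replicates, limit read from the data, passing the limit was not always enough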); details: CellTiter-Glo, 72 h, at 10 µM; for differential viability (reversal): stronger effect = higher value
[5] = 384-well plate pilot, post-Golgi transport modulator project, inhibition of yeast transport mutant growth (AID 636; in the data active = inhibition above about 31%); details: absorbance 615 nm, about 18 h, stronger effect = higher value
[6] = growth suppression of yeast trafficking mutant, preliminary HTS, modulators of trafficking downstream of Golgi apparatus project, 1536-format plate, OD 615 nm (AID 637; in the data active = inhibition above about 30%); details: yeast transport mutant growth, absorbance 615 nm, 18 h; stronger effect = higher value
[7] = H69AR cells + 2 uM doxorubicin, measured here: viability with 2 uM doxorubicin, stronger effect = lower value
[8] = H69AR cells, compound alone cytotoxicity

Compound | viability [1] | viability [2] | viability [3] | differential viability (reversal) ([4]; H69AR cells + 2 uM doxorubicin) | viability [4, 7] [%] | viability [4, 8] [%] | inhibition [5] | inhibition [6]
CCCCCc1c(C)nc(SCC(=O)O)[nH]c1=O | 108% (inactive) | 108% (inactive) | 111% (inactive) | 14% (inactive) | 97.1 | 111 | 1.23% (inactive) | -3.39% (inactive)
O=c1[nH]c(NCc2ccccc2)nc2c1CCCC2 | 87% (inactive) | 115% (inactive) | 104% (inactive) | 7.85% (inactive) | 96.5 | 104 | -4.19% (inactive) | -10% (inactive)
COc1ccccc1C1N(c2ccc(F)cc2)C(=O)C2CCCN21 (stereo unspecified) | 102% (inactive) | 111% (inactive) | 108% (inactive) | 17.8% (inactive) | 90.1 | 108 | -5.07% (inactive) | -1.27% (inactive)
COC(=O)c1ccccc1NC(=O)c1cnc2sccn2c1=O | 110% (inactive) | 87.9% (inactive) | 104% (inactive) | 8.43% (inactive) | 95.5 | 104 | -3.6% (inactive) | -0.91% (inactive)
COc1ccc(NS(=O)(=O)c2ccc(N)cc2)nn1 | 91% (inactive) | 100% (inactive) | 104% (inactive) | 8.44% (inactive) | 95.3 | 104 | -0.78% (inactive) | 0% (inactive)
Cc1cc(S(=O)(=O)N2CCN(c3ncccn3)CC2)ccc1-n1cnnn1 | 94% (inactive) | 120% (inactive) | 97.1% (inactive) | 3.36% (inactive) | 93.7 | 97.1 | -2.8% (inactive) | -0.73% (inactive)
CC(C)Oc1cc2oc(=O)c3c(c2cc1Cl)CCC3 | 66% (inactive) | 99% (inactive) | 98.2% (inactive) | 19.7% (inactive) | 78.6 | 98.2 | -7.4% (inactive) | 0.97% (inactive)
Cc1cc(=O)n2nc(N3CCC(C(=O)N4CCN(Cc5ccccc5)CC4)CC3)sc2n1 | 97% (inactive) | 108% (inactive) | 91.1% (inactive) | 7.01% (inactive) | 84.1 | 91.1 | -3.24% (inactive) | -1.27% (inactive)
CCOc1ccccc1NC(=O)CN(C)S(=O)(=O)c1cccc2nsnc12 | 104% (inactive) | 91.1% (inactive) | 84% (inactive) | -1.12% (inactive) | 85.1 | 84 | -6.76% (inactive) | 0.73% (inactive)
CCCS(=O)(=O)N1CCCC(C(=O)NC(C)c2ccc3c(c2)OCCO3)C1 (stereo unspecified) | 79% (inactive) | 71.3% (inactive) | 93.9% (inactive) | 6.12% (inactive) | 87.8 | 93.9 | -2.34% (inactive) | 0.49% (inactive)
COc1ccc(OC)c(Nc2nc(-c3sc(N)nc3C)cs2)c1 | 97% (inactive) | 55.3% (inactive) | 78% (inactive) | 2.88% (inactive) | 75.1 | 78 | -6.49% (inactive) | -0.91% (inactive)
Cc1cnc(C(=O)NCCc2ccc(S(=O)(=O)NC(=O)NC3CCCCC3)cc2)cn1 | 94% (inactive) | 94.9% (inactive) | 89.3% (inactive) | -16.6% (inactive) | 106 | 89.3 | 1.04% (inactive) | 2% (inactive)
C=CCc1ccccc1OCC(O)CNC(C)C (stereo unspecified) | 82% (inactive) | 70.1% (inactive) | 91.3% (inactive) | -8.68% (inactive) | 100 | 91.3 | -2.34% (inactive) | 1.67% (inactive)
Cc1ccc(N(C(C)C(=O)Nc2ccc(S(=O)(=O)N3CCOCC3)cc2)S(C)(=O)=O)cc1 (stereo unspecified) | 87% (inactive) | 106% (inactive) | 99.8% (inactive) | -6.04% (inactive) | 106 | 99.8 | -6.3% (inactive) | -7.9% (inactive)
O=C(Nc1cccnc1)c1cc2c(ccc3ccccc32)o1 | 96% (inactive) | 97.3% (inactive) | 84.9% (inactive) | 0.36% (inactive) | 84.5 | 84.9 | -0.13% (inactive) | -3.45% (inactive)
CCOC(=O)N1CCC(n2c(=S)[nH]c3cc(OC)c(OC)cc3c2=O)CC1 | 114% (inactive) | 59.5% (inactive) | 57.1% (inactive) | -2.02% (inactive) | 59.1 | 57.1 | -4.16% (inactive) | -1.27% (inactive)
O=S1(=O)CCN2C(=N1)SC1=C2CCN(Cc2ccccc2)C1 | 106% (inactive) | 96.7% (inactive) | 89% (inactive) | -1.18% (inactive) | 90.2 | 89 | -9.04% (inactive) | 3.09% (inactive)
Cc1nnc(SCc2ccccc2F)n1NCc1cccs1 | 100% (inactive) | 93.6% (inactive) | 89% (inactive) | -0.635% (inactive) | 89.7 | 89 | -6.85% (inactive) | 5% (inactive)
COc1ccccc1N1CCN(CC(O)COc2cccc3ccccc23)CC1 (stereo unspecified) | 83% (inactive) | 74.9% (inactive) | 77.4% (inactive) | -13.3% (inactive) | 90.7 | 77.4 | -1.3% (inactive) | -1.5% (inactive)

Compound | viability [1] | viability [2] | viability [3] | differential viability (reversal) ([4]; H69AR cells + 2 uM doxorubicin) | viability [4, 7] [%] | viability [4, 8] [%] | inhibition [5] | inhibition [6]
O=C(Nc1nc(-c2ccccc2)cs1)C1CCCO1 (stereo unspecified) | 91% (inactive) | 101% (inactive) | 94.2% (inactive) | 10.9% (inactive) | 83.3 | 94.2 | -4.4% (inactive) | -2.18% (inactive)
COC(=O)CSc1ncccc1-c1nc2ccccc2[nH]1 | 110% (inactive) | 96.9% (inactive) | 90.8% (inactive) | -0.73% (inactive) | 91.5 | 90.8 | -2.33% (inactive) | -5.48% (inactive)
Cc1ccc(N(CC(O)CN2CCCC2)S(=O)(=O)c2ccc(C)cc2)cc1 (stereo unspecified) | 132% (inactive) | 103% (inactive) | 86.9% (inactive) | -1.29% (inactive) | 88.2 | 86.9 | -5.21% (inactive) | -1.94% (inactive)
C=CCOC(=O)CC(NC(=O)c1ccccc1)c1ccccc1 (stereo unspecified) | 110% (inactive) | 108% (inactive) | 105% (inactive) | 19.7% (inactive) | 85.3 | 105 | -3.73% (inactive) | -5.45% (inactive)
O=C(CSc1nc2ccccc2o1)NC(=O)NCc1ccco1 | 92% (inactive) | 96.3% (inactive) | 89.3% (inactive) | 3.28% (inactive) | 86.1 | 89.3 | -3.51% (inactive) | -1.27% (inactive)
COC(=O)c1ccc(CSc2nc3ccccc3s2)o1 | 101% (inactive) | 88.7% (inactive) | 85% (inactive) | -19.3% (inactive) | 104 | 85 | -4.93% (inactive) | -3.09% (inactive)
COc1cc2c(cc1OC)CN(CC(=O)Nc1cccc(C)c1)CC2 | 117% (inactive) | 90.4% (inactive) | 93.1% (inactive) | 9.21% (inactive) | 83.9 | 93.1 | 0.14% (inactive) | -7.9% (inactive)
COc1ccc(S(=O)(=O)Nc2cccc(C)n2)c2ccccc12 | 94% (inactive) | 109% (inactive) | 100% (inactive) | 13.8% (inactive) | 86.2 | 100 | -2.08% (inactive) | 4.43% (inactive)
NNC(=O)c1ccncc1 | 108% (inactive) | 101% (inactive) | 104% (inactive) | 10.2% (inactive) | 93.7 | 104 | 1.04% (inactive) | 17.5% (inactive)
Cc1occc1-c1nnc(SCC(=O)N2CCOCC2)n1Cc1ccco1 | 106% (inactive) | 114% (inactive) | 101% (inactive) | -2.24% (inactive) | 103 | 101 | -2.93% (inactive) | 5.09% (inactive)
O=C(Nc1ncnc2sc3c(c12)CCC3)c1ccco1 | 81% (inactive) | 94% (inactive) | 80.1% (inactive) | -2.91% (inactive) | 83 | 80.1 | -4.73% (inactive) | 0.55% (inactive)
Cc1cc(S(=O)(=O)N(Cc2ccccc2)Cc2ccc(N(C)C)cc2)ccc1-n1cnnn1 | 81% (inactive) | 84.3% (inactive) | 84% (inactive) | -3.54% (inactive) | 87.6 | 84 | -8.24% (inactive) | -2.36% (inactive)
COc1ccccc1OCc1nc2ccccc2[nH]1 | 69% (inactive) | 88.5% (inactive) | 99.3% (inactive) | -5.04% (inactive) | 104 | 99.3 | -6.16% (inactive) | -0.55% (inactive)
CC1=Nn2c(nnc2-c2ccc(F)cc2)SC1 | 85% (inactive) | 97% (inactive) | 97.2% (inactive) | 0.585% (inactive) | 96.6 | 97.2 | -5.14% (inactive) | -2.55% (inactive)
O=C(CSc1ccc(-c2ccccc2)nn1)N1CCOCC1 | 94% (inactive) | 105% (inactive) | 95.2% (inactive) | 13.2% (inactive) | 82 | 95.2 | -6.44% (inactive) | -4.73% (inactive)
COc1ccc(-n2c(SCC(N)=O)nc3sc4c(c3c2=O)CCN(C)C4)cc1 | 126% (inactive) | 93.5% (inactive) | 101% (inactive) | -9.52% (inactive) | 111 | 101 | 6.16% (inactive) | -1.94% (inactive)
Cc1ccc(-c2ccc(=O)n(CC(=O)NCCCN3CCCCC3C)n2)cc1 (stereo unspecified) | 97% (inactive) | 99% (inactive) | 91.9% (inactive) | -3.54% (inactive) | 95.4 | 91.9 | -0.39% (inactive) | -6.56% (inactive)
CCc1nnc(NC(=O)CSc2nnc(-c3ccccc3OC)n2-c2ccccc2)s1 | 77% (inactive) | 108% (inactive) | 85.2% (inactive) | -1.85% (inactive) | 87 | 85.2 | -1.73% (inactive) | -1.45% (inactive)
